The record followed here is ChEMBL document CHEMBL2157971, “Antitumor agents 294. Novel E-ring-modified camptothecin-4β-anilino-4'-O-demethyl-epipodophyllotoxin conjugates as DNA topoisomerase I inhibitors and cytotoxic agents” (Bioorg Med Chem, 2012).

Active and inactive are the calls of the source. The rule behind the calls is not given here.

The term IC50 denotes the concentration that gives 50% inhibition. A high value points to weaker potency in that assay.

The test system of experiment [1] is KB. The experiment can be described thus: Antiproliferative activity against human KB cells after 72 hrs by […] blue dye assay. In kind it is functional, cell-based. Put shortly:
(§1)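 KB, etoposide-resistant KB/7D (kept in 7 µM etoposide), CPT-resistant KB CPT 100 (kept in 100 nM CPT) and revertant KB CPT 100rev cells, all grown in RPMI 1640 with 10% FBS. Log-phase cells seeded at 5000 cells/mL and exposed to a range of drug concentrations for 72 h. Growth read by […] blue dye assay; IC50 = 50% growth inhibition. Resistance ratio = KBCPT100 IC50 over KB IC50.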

The nature of experiment [2]: Antiproliferative activity against human camptothecin-resistant KBCPT100 cells after 72 hrs by […] blue dye assay. In kind it is functional, cell-based. Conditions: KBCPT100, 72 h. Put shortly:
as §1

Experiment [3] is described as follows: Antiproliferative activity against human partially revertant camptothecin-resistant KBCPT100 cells after 72 hrs by […] blue dye assay. It counts as functional, cell-based. Conditions: KBCPT100, 72 h. Put shortly:
as §1

Experiment [4] is described as follows: Antiproliferative activity against human VP16-resistant KB-7d cells overexpressing MRP after 72 hrs by […] blue dye assay. It counts as functional, cell-based. The following applies: KB7D. Put shortly:
as §1

The nature of experiment [5]: Resistance ratio of IC50 for human camptothecin-resistant KBCPT100 cells to IC50 for human KB cells. It counts as functional. In short, it runs like this:
as §1

Experiment [6] concerns the target T1, DNA topoisomerase 1 (Homo sapiens) (UniProt P11387).
T1 sequence (whole entry): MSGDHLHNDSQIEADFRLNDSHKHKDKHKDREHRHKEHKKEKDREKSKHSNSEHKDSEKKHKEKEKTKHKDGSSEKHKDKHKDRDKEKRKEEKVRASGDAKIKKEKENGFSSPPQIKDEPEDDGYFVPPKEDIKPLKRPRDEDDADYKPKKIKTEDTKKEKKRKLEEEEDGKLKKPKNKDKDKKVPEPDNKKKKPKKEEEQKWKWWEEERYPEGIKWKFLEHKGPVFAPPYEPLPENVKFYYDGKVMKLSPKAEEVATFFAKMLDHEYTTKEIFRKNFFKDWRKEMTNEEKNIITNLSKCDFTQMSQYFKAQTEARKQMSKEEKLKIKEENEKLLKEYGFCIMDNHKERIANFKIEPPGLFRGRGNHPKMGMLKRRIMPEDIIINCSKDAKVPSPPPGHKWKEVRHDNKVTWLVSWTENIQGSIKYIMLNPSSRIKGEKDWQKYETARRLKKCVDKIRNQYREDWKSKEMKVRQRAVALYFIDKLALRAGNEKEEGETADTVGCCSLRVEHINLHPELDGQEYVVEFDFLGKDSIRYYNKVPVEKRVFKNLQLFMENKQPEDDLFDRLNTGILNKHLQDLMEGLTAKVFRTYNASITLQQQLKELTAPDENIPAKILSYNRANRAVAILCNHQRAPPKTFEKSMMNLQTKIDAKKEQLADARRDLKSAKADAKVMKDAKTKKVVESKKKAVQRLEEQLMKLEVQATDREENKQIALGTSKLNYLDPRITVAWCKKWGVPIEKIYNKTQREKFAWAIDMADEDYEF
The experiment can be described thus: Inhibition of DNA topoisomerase 1 in human KB cells using [C14]thymidine assessed as protein-linked DNA breaks formation at 2.5 uM after 30 mins by […]. It counts as cell-based. In short, it runs like this:
(§2)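 KB cells labeled with [14C]thymidine for 24 h, then treated with compound (2.5 or 22.5 µM) at 37 °C. Protein-linked DNA breaks quantified by potassium-SDS co-precipitation.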

In experiment [7] the target is T1, DNA topoisomerase 1 (Homo sapiens). The experiment can be described thus: Inhibition of recombinant DNA topoismerase1-mediated cleavage activity at 25 uM after 15 mins by […]. Put shortly: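 32P-labeled ON5/ON4 oligoduplex (50 fmol) incubated with purified recombinant topoisomerase I (220 fmol) ± compound (25 µM) at 37 °C for 15 min. Stopped with SDS (0.5% final), then proteinase K digestion (1 mg/mL final). Cleavage products resolved on 20% denaturing urea/polyacrylamide gel.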

Experiment [8] has the same target. As to the kind of experiment: Inhibition of recombinant DNA topoisomerase1-mediated topo1-linked DNA relegation activity at 25 uM after 30 mins by […]. Put shortly:
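Suicide topo I cleavage complex pre-formed on radiolabeled oligoduplex. Religation started by adding 5 pmol of 13-mer ON6 with compound present, at 37 °C. 25-mer religation product resolved on 20% urea/polyacrylamide gel and quantified by phosphorimager.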

Experiment [9] is described as follows: Inhibition of DNA topoisomerase 2-mediated [alpha32P]dCTP-labelled pBR322 cleavage up to 25 uM after 30 mins by agarose gel electrophoresis.
The nature of experiment [10]: Inhibition of DNA topoisomerase 2-mediated relegation activity at 250 uM after 30 mins by agarose gel electrophoresis.
The target in experiment [11] is T1, DNA topoisomerase 1 (Homo sapiens). The experiment can be described thus: Inhibition of DNA topoisomerase 1 in human KB cells using [C14]thymidine assessed as protein-linked DNA breaks formation at 22.5 uM after 30 mins by […]. It counts as cell-based. Put shortly:
as §2

Experiment [12] concerns KB. The experiment can be described thus: Ratio of VP16 IC50 to compound IC50 for human KB cells. In kind it is functional.

In the case of `CC[C@@]1(O)C(=O)OCc2c1cc1n(c2=O)Cc2cc3ccccc3nc2-1` [CAMPTOTHECIN], the concentration for half-maximal inhibition (IC50) is 8.8 nM in experiment [1], 423 nM in [2], 24 nM in [3] and 6.8 nM in experiment [4]. The “Ratio IC50” value in experiment [5] was determined as 48.
On to `CC[C@@]1(O)C(=O)OCc2c1cc1n(c2=O)Cc2c-1nc1ccccc1c2/C=N\c1ccc(N[C@@H]2c3cc4c(cc3[C@@H](c3cc(OC)c(O)c(OC)c3)[C@H]3C(=O)OC[C@@H]32)OCO4)cc1`, for which the IC50 in experiment [1] came out at 24.5 nM; in experiment [2], 95 nM; in experiment [3], 44 nM; in experiment [4] it was 37.5 nM. Further, in experiment [5], the “Ratio IC50” value was determined as 2.8. Besides, the inhibition entry in experiment [6], in [8] and in experiment [10] was “Active” throughout. Moreover, the inhibition entry in [7] and in experiment [9] was “inactive” throughout.
As for `CC[C@@]1(O)C(=O)OCc2c1cc1n(c2=O)Cc2c-1nc1ccccc1c2/C=N\c1ccccc1N[C@@H]1c2cc3c(cc2[C@@H](c2cc(OC)c(O)c(OC)c2)[C@H]2C(=O)OC[C@@H]21)OCO3`, the IC50 was found to be 37 nM in [1], 112 nM in [2], 70 nM in experiment [3] and 70 nM in experiment [4]. Moreover, in experiment [5], the “Ratio IC50” value amounted to 2.8. For the same compound, the inhibition entry in experiment [6], in experiment [8] and in [10] was “Active” in each case. Further, the inhibition result in [7] and in [9] was “inactive” each time.
`CC[C@@](O)(C(=O)NC(C)C)c1cc2n(c(=O)c1CO)Cc1c-2nc2ccccc2c1/C=N\c1ccccc1N[C@@H]1c2cc3c(cc2[C@@H](c2cc(OC)c(O)c(OC)c2)[C@H]2C(=O)OC[C@@H]21)OCO3`: the IC50 in experiment [1] was 60 nM; in experiment [2], 206 nM; in experiment [3] it was 141 nM; in [4], 61 nM. Moreover, the “Ratio IC50” value in experiment [5] is recorded as 2.8; in [12] it was 8. Further, the fold change (FC) in experiment [11] came out at 7. Further, the inhibition entry in experiment [7] and in experiment [9] was “inactive” throughout. For the same compound, the inhibition result in experiment [8] and in [10] was “Active” in each case.
Take `COc1cc([C@@H]2c3cc4c(cc3[C@@H](O[C@@H]3O[C@@H]5CO[C@@H](C)O[C@H]5[C@H](O)[C@H]3O)[C@H]3COC(=O)[C@H]23)OCO4)cc(OC)c1O` [ETOPOSIDE]: the half-inhibitory concentration (IC50) turned out to be 475 nM in experiment [1], 336 nM in [2], 374 nM in experiment [3] and 55000 nM in experiment [4].
Turning to `CC[C@@](O)(C(=O)NC(C)C)c1cc2n(c(=O)c1CO)Cc1c-2nc2ccccc2c1/C=N\c1ccc(N[C@@H]2c3cc4c(cc3[C@@H](c3cc(OC)c(O)c(OC)c3)[C@H]3C(=O)OC[C@@H]32)OCO4)cc1`, the half-maximal inhibitory concentration (IC50) in experiment [1] was 42.5 nM; in [2] it was 120 nM; in experiment [3] it was 57 nM; in experiment [4], 50 nM. In addition, the “Ratio IC50” value in experiment [5] worked out at 2.8; in experiment [12] it was 10. Moreover, the inhibition entry in experiment [6], in [8] and in experiment [10] was “Active” each time. Further, the inhibition result in experiment [7] and in [9] was “inactive” throughout.
